Results from publication PMC8633684 (Translational Oncology, 2021).

Columns and labels:
[1] = Pharmacokinetic analysis, plasma and tissue concentration; format: in vivo, CD1 mice; settings: CD1, mouse, 1 mg/kg
KP-4 transplanted tumor = assay: KP-4 xenograft, 6 days of treatment followed by 3 days off-drug; format: in vivo, BALB/c Nude mice; settings: compared with vehicle group
MCL-1 = MCL-1 protein in KP-4 transplanted tumor homogenate; format: in vivo, BALB/c Nude mice; settings: KP-4 xenograft, BS-HH-002 5.4 mg/kg, versus vehicle group
Procedure, shortened: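 The model was KP-4 subcutaneous xenografts in BALB/c Nude mice. Tumors from at least five mice in each of the vehicle, gemcitabine and test compound (5.4 mg/kg) groups were analysed. MCL-1 and BCL-XL protein levels were measured by Western blot with β-actin or β-Tubulin as internal reference.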

TIP30/CC3 = assay: Immunofluorescence of TIP30/CC3 in KP-4 tumor sections; format: in vivo, BALB/c Nude mice; settings: BS-HH-002 at 3.0 mg/kg, p = 0.004, p = 0.461

## COC(=O)C[C@](O)(CCCC(C)(C)O)C(=O)O[C@@H]1C(OC)=C[C@]23CCCN2CCc2cc4c(cc2[C@H]13)OCO4 [HHT, homoharringtonine]
[1]; bone marrow, po
  concentration at 2 h: 669 ng/mL
  concentration at 8 h: 48.6 ng/mL
[1]; bone marrow, sc
  concentration at 0.5 h: 141 ng/mL
  concentration at 2 h: 412 ng/mL
  concentration at 8 h: 43.5 ng/mL
[1]; brain, sc
  concentration at 0.5 h: 11 ng/mL
  concentration at 2 h: 6.37 ng/mL
  concentration at 8 h: 4.97 ng/mL
[1]; esophagus, po
  concentration at 0.5 h: 607 ng/mL
[1]; esophagus, sc
  concentration at 0.5 h: 138 ng/mL
  concentration at 2 h: 185 ng/mL
  concentration at 8 h: 52.6 ng/mL
[1]; heart, po
  concentration at 0.5 h: 125 ng/mL
  concentration at 2 h: 321 ng/mL
  concentration at 8 h: 156 ng/mL
[1]; heart, sc
  concentration at 0.5 h: 541 ng/mL
  concentration at 2 h: 254 ng/mL
  concentration at 8 h: 115 ng/mL
[1]; kidney, po
  concentration at 0.5 h: 25.4 ng/mL
  concentration at 2 h: 117 ng/mL
  concentration at 8 h: 33.5 ng/mL
[1]; kidney, sc
  concentration at 0.5 h: 2010 ng/mL
  concentration at 2 h: 796 ng/mL
  concentration at 8 h: 95.6 ng/mL
  concentration at 24 h: 5.04 ng/mL
[1]; large intestine, po
  concentration at 0.5 h: 105 ng/mL
  concentration at 2 h: 528 ng/mL
  concentration at 8 h: 689 ng/mL
[1]; large intestine, sc
  concentration at 0.5 h: 1030 ng/mL
  concentration at 2 h: 807 ng/mL
  concentration at 8 h: 502 ng/mL
  concentration at 24 h: 35.4 ng/mL
[1]; liver, po
  concentration at 0.5 h: 184 ng/mL
  concentration at 2 h: 296 ng/mL
  concentration at 8 h: 173 ng/mL
[1]; liver, sc
  concentration at 0.5 h: 983 ng/mL
  concentration at 2 h: 615 ng/mL
  concentration at 8 h: 80.2 ng/mL
  concentration at 24 h: 4.53 ng/mL
[1]; lung, po
  concentration at 0.5 h: 135 ng/mL
  concentration at 2 h: 807 ng/mL
  concentration at 8 h: 73.6 ng/mL
[1]; lung, sc
  concentration at 0.5 h: 693 ng/mL
  concentration at 2 h: 287 ng/mL
  concentration at 8 h: 62.5 ng/mL
  concentration at 24 h: 5.8 ng/mL
[1]; pancreas, po
  concentration at 0.5 h: 85.8 ng/mL
  concentration at 2 h: 228 ng/mL
  concentration at 8 h: 211 ng/mL
  concentration at 24 h: 4.86 ng/mL
[1]; pancreas, sc
  concentration at 0.5 h: 753 ng/mL
  concentration at 2 h: 512 ng/mL
  concentration at 8 h: 215 ng/mL
  concentration at 24 h: 5.62 ng/mL
[1]; plasma, po
  concentration at 0.5 h: 14.8 ng/mL
  concentration at 2 h: 47.7 ng/mL
  concentration at 8 h: 13.7 ng/mL
[1]; plasma, sc
  concentration at 0.5 h: 166 ng/mL
  concentration at 2 h: 48.9 ng/mL
  concentration at 8 h: 11.1 ng/mL
  concentration at 24 h: 0.929 ng/mL
[1]; spleen, po
  concentration at 0.5 h: 184 ng/mL
  concentration at 2 h: 742 ng/mL
  concentration at 8 h: 225 ng/mL
[1]; spleen, sc
  concentration at 0.5 h: 1990 ng/mL
  concentration at 2 h: 1290 ng/mL
  concentration at 8 h: 282 ng/mL
  concentration at 24 h: 16.5 ng/mL
[1]; stomach, po
  concentration at 0.5 h: 1360 ng/mL
  concentration at 2 h: 806 ng/mL
  concentration at 8 h: 870 ng/mL
[1]; stomach, sc
  concentration at 0.5 h: 999 ng/mL
  concentration at 2 h: 587 ng/mL
  concentration at 8 h: 128 ng/mL
  concentration at 24 h: 9.84 ng/mL

## Nc1ccn([C@@H]2O[C@H](CO)[C@@H](O)C2(F)F)c(=O)n1 [gemcitabine, Gemcitabine]
KP-4 transplanted tumor
  tumor volume: decreased significantly
MCL-1
  MCL-1 protein level in tumor cells: no significant difference
TIP30/CC3
  CC3 protein expression: significantly increased
